Non-standard residues stand in square brackets, D forms with d. Residues, ends and D or L forms follow the SMILES beside them. Lys(Me2) = CN(C)CCCC[C@H](N)C(=O)O; hArg = N=C(N)NCCCC[C@H](N)C(=O)O; hLys = NCCCCC[C@H](N)C(=O)O; Nlys = NCCCCNCC(=O)O
What was measured:
[1] = Half-life of the conjugate when treated with 10% foetal bovine serum for enzymatic stability; type: ADME, Bos taurus; conditions: cattle
Summary of the method: (§1)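 Conjugates at 20 μM in 10% FBS RPMI 1640 medium or 25% mouse serum (Hepes-stabilised, diluted in PBS, pH 7.1–7.4), incubated at 37 °C. Sampled to 168 h (FBS) or 48 h (serum); proteins precipitated with 10% DCA, PNA 6mer internal standard added. Analysed by C3 RP-HPLC at 60 °C; t1/2 from normalised full-length peak area versus time.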

[2] = Half-life of the conjugate when treated with 25% murine serum for enzymatic stability; No data available; type: ADME; conditions: mouse; summary of the method: as §1
CD40 mRNA [3] = assay: […] CD40 expression in BCL1 cells treated with 1 uM peptide nucleic acid (PNA)conjugate; n=3; type: functional, cell-based; conditions: Mus musculus
Summary of the method: (§2)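 Mouse BCL1 cells in DMEM with 10% FBS, given conjugate at 1, 3 or 10 μM by free uptake (no transfection agent) for 3 days. Cells trypsinised and stained 1 h with FITC anti-CD40 (HM40-3) or isotype control, then surface CD40 read by flow cytometry. Results are % untreated control, mean ± SD, n = 3.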

CD40 mRNA [4] = assay: […] CD40 expression in BCL1 cells treated with 3 uM peptide nucleic acid (PNA)conjugate; n=3; type: functional, cell-based; conditions: Mus musculus; summary of the method: as §2
CD40 mRNA [5] = assay: […] CD40 expression in BCL1 cells treated with 10 uM peptide nucleic acid (PNA)conjugate; n=3; type: functional, cell-based; conditions: Mus musculus; summary of the method: as §2
BCL1 [6] = assay: Inhibitory concentration against BCL1 cell proliferation in WST-1 assay; type: functional, Mus musculus
Summary of the method: (§3)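 BCL1 cells, 2000 per well, grown in DMEM with 10% FBS at 37 °C and 5% CO2. Exposed to conjugate for 3 days, then viable cells read by WST-1 absorbance at 450 nm. Value is the concentration at which absorbance fell below 50% of untreated control; triplicates.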

[7] = Half-life of the conjugate when treated with 25% murine serum for enzymatic stability; type: ADME; conditions: mouse; summary of the method: as §1
BCL1 [8] = assay: Inhibitory concentration against BCL1 cell proliferation in WST-1 assay; Range 10-20; type: functional, Mus musculus; summary of the method: as §3

Row | half-life [1] [h] | T1/2 [2] | half-life [7] [h] | SMILES | UTC (CD40 mRNA [3]) [%] | UTC (CD40 mRNA [4]) [%] | UTC (CD40 mRNA [5]) [%] | IC50 for cell proliferation (BCL1 [6]) [µM] | IC50 (BCL1 [8]) [µM]
1 | > 168 | No data available | – | NCCCC[C@@H](C=O)NOC(=O)[C@H](CCCN)NOC(=O)[C@H](CCCN)NC(=O)[C@H](CCCCN)NC(=O)[C@H](CCCCN)NC(=O)[C@H](CCCCN)NC(=O)[C@H](CCCCN)NOC(=O)[C@H](CCCN)NOC(=O)[C@@H](N)CCCN | – | – | – | – | –
2 | > 168 | – | > 48 | CN(C)CCCC[C@H](NC(=O)[C@H](CCCCN(C)C)NC(=O)[C@H](CCCCN(C)C)NC(=O)[C@H](CCCCN(C)C)NC(=O)[C@H](CCCCN(C)C)NC(=O)[C@H](CCCCN(C)C)NC(=O)[C@H](CCCCN(C)C)NC(=O)[C@@H](N)CCCCN(C)C)C(=O)N[C@H](C=O)CCCCN (H-[Lys(Me2)][Lys(Me2)][Lys(Me2)][Lys(Me2)][Lys(Me2)][Lys(Me2)][Lys(Me2)][Lys(Me2)]K-aldehyde) | 94 | 89 | 71 | 10 | –
3 | > 168 | – | 18 | NCCCC[C@@H](C=O)NC(=O)[C@H](CCCCN)NC(=O)[C@H](CCCCN)NOC(=O)[C@H](CCCN)NC(=O)[C@H](CCCCN)NC(=O)[C@H](CCCCN)NOC(=O)[C@H](CCCN)NC(=O)[C@H](CCCCN)NC(=O)[C@@H](N)CCCCN | 94 | 65 | 34 | – | 20
4 | > 168 | – | > 48 | NCCCC[C@@H](C=O)NC(=O)[C@H](CCCCN)NC(=O)[C@@H](CCCCN)NC(=O)[C@H](CCCCN)NC(=O)[C@H](CCCCN)NC(=O)[C@@H](CCCCN)NC(=O)[C@H](CCCCN)NC(=O)[C@@H](N)CCCCN | 102 | 87 | 62 | – | 20
5 | > 168 | – | > 48 | NCCCC[C@H](NC(=O)CN(CCCCN)C(=O)CN(CCCCN)C(=O)CN(CCCCN)C(=O)CN(CCCCN)C(=O)CN(CCCCN)C(=O)CN(CCCCN)C(=O)CN(CCCCN)C(=O)CN(CCCCN)C(=O)CN)C(=O)O (H-G[Nlys][Nlys][Nlys][Nlys][Nlys][Nlys][Nlys][Nlys]K-OH) | 92 | 80 | 56 | – | 20
6 | > 168 | – | 6 | NCCCC[C@@H](C=O)NC(=O)[C@H](Cc1c[nH]cn1)NC(=O)[C@H](CCCCN)NC(=O)[C@H](Cc1c[nH]cn1)NC(=O)[C@H](CCCCN)NC(=O)[C@H](Cc1c[nH]cn1)NC(=O)[C@H](CCCCN)NC(=O)[C@H](Cc1c[nH]cn1)NC(=O)[C@@H](N)CCCCN (H-KHKHKHKHK-aldehyde) | 88 | 87 | 73 | >20 | –
7 | > 168 | – | 44 | NCCCC[C@@H](C=O)NC(=O)[C@H](Cc1c[nH]cn1)NC(=O)[C@H](Cc1c[nH]cn1)NC(=O)[C@H](Cc1c[nH]cn1)NC(=O)[C@H](Cc1c[nH]cn1)NC(=O)[C@H](Cc1c[nH]cn1)NC(=O)[C@H](Cc1c[nH]cn1)NC(=O)[C@H](Cc1c[nH]cn1)NC(=O)[C@@H](N)Cc1c[nH]cn1 (H-HHHHHHHHK-aldehyde) | 81 | 74 | 64 | >20 | –
8 | > 168 | – | 15 | N=C(N)NCCCC[C@H](NC(=O)[C@H](CCCCNC(=N)N)NC(=O)[C@H](CCCCNC(=N)N)NC(=O)[C@H](CCCCNC(=N)N)NC(=O)[C@H](CCCCNC(=N)N)NC(=O)[C@H](CCCCNC(=N)N)NC(=O)[C@H](CCCCNC(=N)N)NC(=O)[C@@H](N)CCCCNC(=N)N)C(=O)N[C@H](C=O)CCCCN | 91 | 45 | 20 | 5 | –
9 | > 168 | – | 22 | CN(C)CCCC[C@H](NC(=O)[C@H](CCCCN)NC(=O)[C@H](CCCCN)NC(=O)[C@H](CCCCN(C)C)NC(=O)[C@H](CCCCN)NC(=O)[C@@H](N)CCCCN)C(=O)N[C@@H](CCCCN)C(=O)N[C@@H](CCCCN)C(=O)N[C@H](C=O)CCCCN (H-KK[Lys(Me2)]KK[Lys(Me2)]KKK-aldehyde) | 96 | 78 | 41 | 5 | –
10 | > 168 | – | 10 | NCCCCC[C@H](NC(=O)[C@H](CCCCN)NC(=O)[C@H](CCCCN)NC(=O)[C@H](CCCCCN)NC(=O)[C@H](CCCCN)NC(=O)[C@@H](N)CCCCN)C(=O)N[C@@H](CCCCN)C(=O)N[C@@H](CCCCN)C(=O)N[C@H](C=O)CCCCN (H-KK[hLys]KK[hLys]KKK-aldehyde) | 76 | 61 | 31 | >20 | –
11 | 120 | – | – | NCCCCC[C@H](NC(=O)[C@H](CCCCCN)NC(=O)[C@H](CCCCN)NC(=O)[C@H](CCCCN)NC(=O)[C@H](CCCCN)NC(=O)[C@H](CCCCN)NC(=O)[C@H](CCCCCN)NC(=O)[C@@H](N)CCCCCN)C(=O)N[C@H](C=O)CCCCN (H-[hLys][hLys]KKKK[hLys][hLys]K-aldehyde) | 86 | 66 | 34 | >20 | –
12 | > 168 | – | 6 | NCCCC[C@@H](C=O)NC(=O)[C@H](CCCCN)NC(=O)[C@H](CCCCN)NC(=O)[C@H](Cc1c[nH]cn1)NC(=O)[C@H](CCCCN)NC(=O)[C@H](CCCCN)NC(=O)[C@H](Cc1c[nH]cn1)NC(=O)[C@H](CCCCN)NC(=O)[C@@H](N)CCCCN (H-KKHKKHKKK-aldehyde) | 86 | 73 | 52 | – | 20
13 | > 168 | No data available | – | NCCCC[C@@H](C=O)NOC(=O)C(CCCN)NC(=O)[C@H](CCCCN)NOC(=O)C(CCCN)NC(=O)[C@H](CCCCN)NOC(=O)C(CCCN)NC(=O)[C@H](CCCCN)NOC(=O)C(CCCN)NC(=O)[C@@H](N)CCCCN (stereo partly drawn) | 94 | 61 | 42 | 5 | –
14 | > 168 | No data available | – | CN(C)CCCC[C@H](NC(=O)[C@H](CCCCN(C)C)NC(=O)[C@H](CCCCN)NC(=O)[C@H](CCCCN(C)C)NC(=O)[C@H](CCCCN(C)C)NC(=O)[C@H](CCCCN)NC(=O)[C@H](CCCCN(C)C)NC(=O)[C@@H](N)CCCCN(C)C)C(=O)N[C@H](C=O)CCCCN (H-[Lys(Me2)][Lys(Me2)]K[Lys(Me2)][Lys(Me2)]K[Lys(Me2)][Lys(Me2)]K-aldehyde) | 91 | 89 | 63 | >20 | –
15 | > 168 | – | 17 | NCCCCC[C@H](NC(=O)[C@H](CCCCCN)NC(=O)[C@H](CCCCCN)NC(=O)[C@H](CCCCCN)NC(=O)[C@H](CCCCCN)NC(=O)[C@H](CCCCCN)NC(=O)[C@H](CCCCCN)NC(=O)[C@@H](N)CCCCCN)C(=O)N[C@H](C=O)CCCCN (H-[hLys][hLys][hLys][hLys][hLys][hLys][hLys][hLys]K-aldehyde) | 87 | 65 | 31 | 10 | –
16 | – | – | – | NCCCC[C@@H](C=O)NOC(=O)C(CCCN)NOC(=O)C(CCCN)NC(=O)[C@H](CCCCN)NC(=O)[C@H](CCCCN)NC(=O)[C@H](CCCCN)NC(=O)[C@H](CCCCN)NOC(=O)C(CCCN)NOC(=O)C(N)CCCN (stereo partly drawn) | 97 | 69 | 52 | 5 | –
17 | > 168 | No data available | – | NCCCCC[C@H](NC(=O)[C@H](CCCCN)NC(=O)[C@H](CCCCCN)NC(=O)[C@H](CCCCN)NC(=O)[C@H](CCCCCN)NC(=O)[C@H](CCCCN)NC(=O)[C@H](CCCCCN)NC(=O)[C@@H](N)CCCCN)C(=O)N[C@H](C=O)CCCCN (H-K[hLys]K[hLys]K[hLys]K[hLys]K-aldehyde) | 81 | 61 | 32 | >20 | –
18 | > 168 | No data available | – | CN(C)CCCC[C@H](NC(=O)[C@H](CCCCN)NC(=O)[C@H](CCCCN(C)C)NC(=O)[C@H](CCCCN)NC(=O)[C@H](CCCCN(C)C)NC(=O)[C@H](CCCCN)NC(=O)[C@H](CCCCN(C)C)NC(=O)[C@@H](N)CCCCN)C(=O)N[C@H](C=O)CCCCN (H-K[Lys(Me2)]K[Lys(Me2)]K[Lys(Me2)]K[Lys(Me2)]K-aldehyde) | 96 | 89 | 53 | 20 | –
19 | > 168 | No data available | – | NCCCC[C@@H](C=O)NC(=O)[C@H](CCCCN)NC(=O)[C@H](CCCCN)NC(=O)[C@H](CCCCN=C(N)N)NC(=O)[C@H](CCCCN)NC(=O)[C@H](CCCCN)NC(=O)[C@H](CCCCN=C(N)N)NC(=O)[C@H](CCCCN)NC(=O)[C@@H](N)CCCCN (H-KK[hArg]KK[hArg]KKK-aldehyde) | 92 | 75 | 36 | 10 | –
20 | > 168 | – | 29 | NCCCC[C@H](NC(=O)[C@H](CCCCN)NC(=O)[C@H](CCCCN)NC(=O)CN(CCCCN)C(=O)[C@H](CCCCN)NC(=O)[C@H](CCCCN)NC(=O)CN(CCCCN)C(=O)[C@H](CCCCN)NC(=O)[C@@H](N)CCCCN)C(=O)O (H-KK[Nlys]KK[Nlys]KKK-OH) | 104 | 88 | 60 | – | 20
